Calls of active or inactive are those of the source. The rule behind the calls is not given here.
What was measured:
HepG2 [1] = assay: Selectivity ratio of etoposide IC50 to compound IC50 for human HepG2 cells; format: functional
[2] = Cytotoxicity against human BGC823 cells; format: functional, cell-based; conditions: BGC-823
Summary of the method: (§1)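 Cells seeded at 3500–13,000 per well. A549, HeLa and HepG2 were grown in DMEM and BGC-823 in RPMI 1640, each with 10% CS plus penicillin/streptomycin, at 37 °C and 5% CO₂. Drug exposure lasted 2 days, followed by MTT readout at A₄₉₂, with untreated controls at 0.6–0.8. IC50 was the concentration cutting absorbance by 50%, interpolated by sigmoidal nonlinear regression. Run in triplicate.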

HepG2 [3] = assay: Cytotoxicity against human HepG2 cells; format: functional, cell-based; summary of the method: as §1
A549 [4] = assay: Selectivity ratio of etoposide IC50 to compound IC50 for human A549 cells; format: functional
BGC-823 [5] = assay: Selectivity ratio of etoposide IC50 to compound IC50 for human BGC823 cells; format: functional
A549 [6] = assay: Cytotoxicity against human A549 cells; format: functional, cell-based; summary of the method: as §1
[7] = Cytotoxicity against human HL-7702 cells after 48 hrs by MTT assay; format: cell-based, L02; conditions: for IC50: Homo sapiens, L02, 48 h; for Activity: human, l02, 48 h
[8] = (§2) Cytotoxicity against human BGC823 cells after 48 hrs by MTT assay; format: functional, cell-based; conditions: BGC-823, 48 h; summary of the method: as §1
HeLa [9] = assay: Cytotoxicity against human HeLa cells after 48 hrs by MTT assay; format: functional, cell-based; summary of the method: as §1
A549 [10] = assay: Cytotoxicity against human A549 cells after 48 hrs by MTT assay; format: functional, cell-based; conditions: for IC50: A549, 48 h; summary of the method: as §1
[11] = Octanol-water partition coefficient, log P of the compound; format: physicochemical
Summary of the method: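 Partitioning between 1-octanol and water. The compound concentration was measured in each phase, and logP was calculated as the log of the 1-octanol concentration over the water concentration. The water concentration was corrected by an index-error factor, Y = 2.555.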

HepG2 [12] = assay: Cytotoxicity against human HepG2 cells after 48 hrs by MTT assay; format: functional, cell-based; conditions: for IC50: HepG2, 48 h; summary of the method: as §1
[13] = Cytotoxicity against human HL-7702 cells after 48 hrs by MTT assay relative to etoposide; format: functional, L02
[14] = target: DNA topoisomerase 2-alpha (Homo sapiens) (UniProt P11388); assay: Inhibition of human DNA topoisomerase-2 using kDNA as substrate assessed as inhibition of DNA relaxation at 1 to 10 uM after 60 mins by agarose gel electrophoresis
DNA topoisomerase 2-alpha (Homo sapiens), sequence (P11388 whole entry): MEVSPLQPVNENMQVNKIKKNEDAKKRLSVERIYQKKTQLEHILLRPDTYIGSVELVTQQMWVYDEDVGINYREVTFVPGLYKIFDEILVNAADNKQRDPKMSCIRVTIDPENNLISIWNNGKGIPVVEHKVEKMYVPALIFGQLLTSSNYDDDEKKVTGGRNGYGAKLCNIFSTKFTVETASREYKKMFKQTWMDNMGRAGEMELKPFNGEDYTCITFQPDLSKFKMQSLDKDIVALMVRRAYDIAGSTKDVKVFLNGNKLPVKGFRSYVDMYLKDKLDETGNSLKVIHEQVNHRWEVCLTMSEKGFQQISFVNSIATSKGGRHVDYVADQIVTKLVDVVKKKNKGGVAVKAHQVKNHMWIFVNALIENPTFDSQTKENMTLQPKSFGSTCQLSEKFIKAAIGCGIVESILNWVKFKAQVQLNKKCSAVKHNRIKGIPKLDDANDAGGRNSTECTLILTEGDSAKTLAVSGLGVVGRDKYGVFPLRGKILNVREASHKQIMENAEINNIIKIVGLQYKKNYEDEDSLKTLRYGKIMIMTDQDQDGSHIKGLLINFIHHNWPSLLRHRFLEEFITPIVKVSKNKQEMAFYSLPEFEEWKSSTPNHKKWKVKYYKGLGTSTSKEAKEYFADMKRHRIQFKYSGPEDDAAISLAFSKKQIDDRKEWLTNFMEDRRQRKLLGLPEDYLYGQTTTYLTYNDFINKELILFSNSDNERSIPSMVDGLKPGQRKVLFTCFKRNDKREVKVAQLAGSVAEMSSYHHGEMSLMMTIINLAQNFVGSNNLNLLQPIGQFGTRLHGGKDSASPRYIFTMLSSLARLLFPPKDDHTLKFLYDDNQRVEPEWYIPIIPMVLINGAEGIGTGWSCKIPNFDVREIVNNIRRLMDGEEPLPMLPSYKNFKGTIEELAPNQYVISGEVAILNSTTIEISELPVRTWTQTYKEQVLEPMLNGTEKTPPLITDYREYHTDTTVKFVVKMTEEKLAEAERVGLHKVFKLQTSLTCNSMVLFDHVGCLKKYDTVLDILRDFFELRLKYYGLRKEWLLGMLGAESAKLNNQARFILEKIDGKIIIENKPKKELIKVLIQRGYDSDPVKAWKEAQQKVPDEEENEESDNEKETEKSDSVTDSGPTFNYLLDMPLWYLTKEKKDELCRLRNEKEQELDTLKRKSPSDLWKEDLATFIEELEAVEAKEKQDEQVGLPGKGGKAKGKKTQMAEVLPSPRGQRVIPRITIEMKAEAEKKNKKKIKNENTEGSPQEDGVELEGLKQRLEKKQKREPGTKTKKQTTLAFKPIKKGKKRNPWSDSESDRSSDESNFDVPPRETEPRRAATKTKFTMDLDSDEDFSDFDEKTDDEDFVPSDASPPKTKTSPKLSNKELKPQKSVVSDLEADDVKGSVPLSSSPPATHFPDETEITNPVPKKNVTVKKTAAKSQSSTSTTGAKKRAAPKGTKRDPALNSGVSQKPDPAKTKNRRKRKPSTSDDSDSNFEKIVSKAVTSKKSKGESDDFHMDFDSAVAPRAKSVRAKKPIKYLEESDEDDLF

BGC-823 [15] = assay: as §2; format: functional, cell-based; summary of the method: as §1
HepG2 [16] = assay: Selectivity ratio of etoposide IC50 to compound IC50 for human HepG2 cells after 48 hrs by MTT assay; format: functional
HeLa [17] = assay: Cell cycle arrest in human HeLa cells assessed as accumulation at G0/G1 phase at 1 uM after 24 hrs by propidium iodide staining-based flow cytometry (reference value: 37.26 %); format: functional
HeLa [18] = assay: Cell cycle arrest in human HeLa cells after 24 hrs by propidium iodide staining-based flow cytometry; format: functional
HeLa [19] = assay: Induction of apoptosis in human HeLa cells assessed as early apoptotic cells at 1 uM after 48 hrs by Annexin V/propidium iodide staining-based flow cytometry (reference value: 2.7 %); format: functional
HeLa [20] = assay: Induction of apoptosis in human HeLa cells assessed as early apoptotic cells at 10 uM after 48 hrs by Annexin V/propidium iodide staining-based flow cytometry (reference value: 2.7 %); format: functional
HeLa [21] = assay: Cell cycle arrest in human HeLa cells assessed as accumulation at G2/M phase at 0.5 uM after 24 hrs by propidium iodide staining-based flow cytometry (reference value: 5.29 %); format: functional
HeLa [22] = assay: Cell cycle arrest in human HeLa cells assessed as accumulation at G2/M phase at 5 uM after 24 hrs by propidium iodide staining-based flow cytometry (reference value: 5.29 %); format: functional
HeLa [23] = assay: Induction of apoptosis in human HeLa cells assessed as early apoptotic cells at 5 uM after 48 hrs by Annexin V/propidium iodide staining-based flow cytometry (reference value: 2.7 %); format: functional
HeLa [24] = assay: Cell cycle arrest in human HeLa cells assessed as accumulation at G2/M phase at 1 uM after 24 hrs by propidium iodide staining-based flow cytometry (reference value: 5.29 %); format: functional
HeLa [25] = assay: Induction of apoptosis in human HeLa cells assessed as late apoptotic cells at 10 uM after 48 hrs by Annexin V/propidium iodide staining-based flow cytometry (reference value: 2.3 %); format: functional
BGC-823 [26] = assay: Selectivity ratio of etoposide IC50 to compound IC50 for human BGC823 cells after 48 hrs by MTT assay; format: functional
HeLa [27] = assay: Induction of apoptosis in human HeLa cells assessed as late apoptotic cells at 1 uM after 48 hrs by Annexin V/propidium iodide staining-based flow cytometry (reference value: 2.3 %); format: functional
HeLa [28] = assay: Induction of apoptosis in human HeLa cells after 48 hrs by Annexin V/propidium iodide staining-based flow cytometry; format: functional, cell-based
HeLa [29] = assay: Cell cycle arrest in human HeLa cells assessed as accumulation at G0/G1 phase at 5 uM after 24 hrs by propidium iodide staining-based flow cytometry (reference value: 37.26 %); format: functional
A549 [30] = assay: Selectivity ratio of etoposide IC50 to compound IC50 for human A549 cells after 48 hrs by MTT assay; format: functional
HeLa [31] = assay: Induction of apoptosis in human HeLa cells assessed as late apoptotic cells at 5 uM after 48 hrs by Annexin V/propidium iodide staining-based flow cytometry (reference value: 2.3 %); format: functional
HeLa [32] = assay: Cell cycle arrest in human HeLa cells assessed as accumulation at G0/G1 phase at 0.5 uM after 24 hrs by propidium iodide staining-based flow cytometry (reference value: 37.26 %); format: functional
HeLa [33] = assay: Selectivity ratio of etoposide IC50 to compound IC50 for human HeLa cells after 48 hrs by MTT assay; format: functional

| SMILES | IC50 [7] | Activity [7] | IC50 [8] | IC50 (HeLa [9]) | IC50 (A549 [10]) | logP [11] | IC50 (HepG2 [12]) | Activity [13] | further results |
| --- | --- | --- | --- | --- | --- | --- | --- | --- | --- |
| COc1cc([C@@H]2c3cc4c(cc3[C@@H](Sc3nc[nH]n3)[C@H]3COC(=O)[C@H]23)OCO4)cc(OC)c1O | – | – | – | – | – | – | – | – | Ratio IC50 (HepG2 [1]): 2.73; IC50 [2]: 0.28 µM; IC50 (HepG2 [3]): 0.42 µM; Ratio IC50 (A549 [4]): 221; Ratio IC50 (BGC-823 [5]): 91; IC50 (A549 [6]): 0.76 µM |
| COc1cc([C@@H]2c3cc4c(cc3[C@@H](NC(=O)c3cnc(C)cn3)[C@H]3COC(=O)[C@H]23)OCO4)cc(OC)c1O | 20.7 µM | Dose-dependent effect | 3.49 µM | 16.1 µM | 18.7 µM | 0.59 | 6.78 µM | – | – |
| COc1cc([C@@H]2c3cc4c(cc3[C@@H](OC(=O)Cn3cnc5c3c(=O)n(C)c(=O)n5C)[C@H]3COC(=O)[C@H]23)OCO4)cc(OC)c1O | 38 µM | Dose-dependent effect | 2 µM | 0.65 µM | 6.91 µM | 0.43 | 7.91 µM | 54% | – |
| COc1cc([C@@H]2c3cc4c(cc3[C@@H](OC(=O)c3ccc5ccccc5n3)[C@H]3COC(=O)[C@H]23)OCO4)cc(OC)c1O | 20.1 µM | Dose-dependent effect | 28.8 µM | 20.5 µM | 19.2 µM | 0.8 | 9.18 µM | – | – |
| COc1cc([C@@H]2c3cc4c(cc3[C@@H](NC(=O)c3cc(O)c(O)c(O)c3)[C@H]3COC(=O)[C@H]23)OCO4)cc(OC)c1O | 14.8 µM | Dose-dependent effect | 24.2 µM | 22.3 µM | 33.5 µM | 0.29 | 27.4 µM | – | – |
| COc1cc([C@@H]2c3cc4c(cc3[C@@H](OC(=O)c3cnc(C)cn3)[C@H]3COC(=O)[C@H]23)OCO4)cc(OC)c1O | 18.6 µM | Dose-dependent effect | 1.5 µM | 9.56 µM | 10.5 µM | 0.38 | 14.2 µM | – | – |
| COc1cc([C@@H]2c3cc4c(cc3[C@@H](O[C@@H]3O[C@@H]5CO[C@@H](C)O[C@H]5[C@H](O)[C@H]3O)[C@H]3COC(=O)[C@H]23)OCO4)cc(OC)c1O [ETOPOSIDE] | 24.6 µM | Dose-dependent effect | 30.7 µM | 59.4 µM | 67.2 µM | 0.52 | 15.3 µM | – | IC50 [2]: 25.7 µM; inhibition [14]: Active; Activity (BGC-823 [15]): Dose-dependent effect; Activity (HeLa [9]): Dose-dependent effect; IC50 (HepG2 [3]): 1.15 µM; Activity (A549 [10]): Dose-dependent effect; IC50 (A549 [6]): 168 µM; Activity (HepG2 [12]): Dose-dependent effect |
| COc1cc([C@@H]2c3cc4c(cc3[C@@H](O)[C@H]3COC(=O)[C@H]23)OCO4)cc(OC)c1O [4'-DEMETHYLEPIPODOPHYLLOTOXIN] | 13 µM | Dose-dependent effect | 21.3 µM | 16 µM | 52.1 µM | 0.73 | 18.7 µM | – | Activity (BGC-823 [15]): Dose-dependent effect; Activity (HeLa [9]): Dose-dependent effect; Activity (A549 [10]): Dose-dependent effect; Activity (HepG2 [12]): Dose-dependent effect |
| COc1cc([C@@H]2c3cc4c(cc3[C@@H](OC(=O)c3cnccn3)[C@H]3COC(=O)[C@H]23)OCO4)cc(OC)c1O | 52.4 µM | Dose-dependent effect | 4.15 µM | 0.6 µM | 3.83 µM | 0.33 | 1.21 µM | 114% | Ratio IC50 (HepG2 [16]): 12; Activity (HeLa [17]): 5.49%; inhibition [14]: Active; Activity (HeLa [18]): Dose-dependent effect; Activity (HeLa [19]): 4.2%; Activity (HeLa [20]): 10.8%; Activity (HeLa [21]): 19.88%; Activity (HeLa [22]): 66.85%; Activity (HeLa [23]): 10.3%; Activity (HeLa [24]): 60.96%; Activity (HeLa [25]): 45.5%; Ratio IC50 (BGC-823 [26]): 6; Activity (HeLa [27]): 7.2%; Activity (HeLa [28]): Dose-dependent effect; Activity (HeLa [29]): 4.01%; Ratio IC50 (A549 [30]): 16; Activity (HeLa [31]): 30.1%; Activity (HeLa [32]): 39.65%; Ratio IC50 (HeLa [33]): 66 |
| COc1cc([C@@H]2c3cc4c(cc3[C@@H](NC(=O)c3cnccn3)[C@H]3COC(=O)[C@H]23)OCO4)cc(OC)c1O | 53.6 µM | Dose-dependent effect | 14.4 µM | 10.8 µM | 16.5 µM | 0.43 | 6.64 µM | 117% | – |
| COc1cc([C@@H]2c3cc4c(cc3[C@@H](NC(=O)Cn3cnc5c3c(=O)n(C)c(=O)n5C)[C@H]3COC(=O)[C@H]23)OCO4)cc(OC)c1O | 50.8 µM | Dose-dependent effect | 5.88 µM | 3.18 µM | 7.32 µM | 0.56 | 2.35 µM | 106% | – |
| COc1cc([C@@H]2c3cc4c(cc3[C@@H](OC(=O)c3cn(C5CC5)c5cc(Cl)c(F)cc5c3=O)[C@H]3COC(=O)[C@H]23)OCO4)cc(OC)c1O | 41.8 µM | Dose-dependent effect | 17.4 µM | 0.6 µM | 10.1 µM | 0.69 | 16 µM | 70% | – |

Reference: ChEMBL document CHEMBL3259751, “A rational design strategy of the novel topoisomerase II inhibitors for the synthesis of the 4-O-(2-pyrazinecarboxylic)-4'-demethylepipodophyllotoxin with antitumor activity by diminishing the relaxation reaction of topoisomerase II-DNA decatenation” (Bioorg Med Chem, 2014)
